Reference: ChEMBL document CHEMBL3632601, “Actinoramide A Identified as a Potent Antimalarial from Titration-Based Screening of Marine Natural Product Extracts” (J Nat Prod, 2015)
Active and inactive are the calls of the source. No cut-off for these calls is given here.

Experiments:
Jurkat = assay: Cytotoxicity against human Jurkat cells after 72 hrs by SYBR Green viability assay; format: cell-based
HepG2 = assay: Cytotoxicity against human HepG2 cells after 72 hrs by CellTiter-Glo assay; settings: hepg2, 72 h
HEK293 = assay: Cytotoxicity against human HEK293 cells after 72 hrs by CellTiter-Glo assay; settings: hek293, 72 h
Plasmodium falciparum [1] = assay: Antiplasmodial activity against Plasmodium falciparum Dd2 after 72 hrs by SYBR green DNA-staining parasite viability assay; format: functional, organism-based
Procedure, shortened: (§1)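 Intra-erythrocytic P. falciparum growth in 1536-well format. Infected RBCs at 0.3% parasitemia and 2.5% hematocrit (final) were exposed to compound at 37 °C, 5% CO2, for 72 h. Lysis buffer was added (Tris-HCl, EDTA, saponin, Triton X-100, SYBR Green I), followed by overnight incubation in the dark at 22–24 °C. Fluorescence read at 485/535 nm. Artemisinin and mefloquine served as positive controls, DMSO as negative. EC50 from curve fits, duplicate titrations.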

Plasmodium falciparum [2] = assay: Antiplasmodial activity against Plasmodium falciparum HB3 after 72 hrs by SYBR green DNA-staining parasite viability assay; format: functional, organism-based; procedure, shortened: as §1
Plasmodium falciparum [3] = assay: Antiplasmodial activity against Plasmodium falciparum 7G8 after 72 hrs by SYBR green DNA-staining parasite viability assay; format: functional, organism-based; procedure, shortened: as §1
Plasmodium falciparum [4] = assay: Antiplasmodial activity against Plasmodium falciparum GB4 after 72 hrs by SYBR green DNA-staining parasite viability assay; format: functional, organism-based; procedure, shortened: as §1
Plasmodium falciparum [5] = assay: Antiplasmodial activity against Plasmodium falciparum cp250 after 72 hrs by SYBR green DNA-staining parasite viability assay; format: functional, organism-based; procedure, shortened: as §1
Plasmodium falciparum [6] = assay: Inhibition of aspartyl protease activity of plasmepsin in Plasmodium falciparum extracts using EDANSCOCH2CH2CO-ALERMFLSFP-Dap(DABCYL)OH as substrate after 15 mins by fluorescence assay
Procedure, shortened: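 Saponin-treated, RBC-depleted P. falciparum extract (plasmepsin pellet, 0.16% final) in 100 mM sodium acetate pH 5.0, 20% glycerol. Compound pin-transferred, then 15 min preincubation with enzyme. EDANS-DABCYL Plasmepsin II substrate added at 5 or 10 μM final, under KM conditions. Fluorescence (ex 336/em 490 nm) read over 3 h. EC50 calculated from plotted data.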

Row | inhibition (Plasmodium falciparum [6]) | Structure (SMILES) | EC50 (Jurkat) [µM] | Activity (HepG2) | Activity (HEK293) | Activity (Plasmodium falciparum [1]) | Activity (Plasmodium falciparum [2]) | Activity (Plasmodium falciparum [3]) | Activity (Plasmodium falciparum [4]) | Activity (Plasmodium falciparum [5]) | EC50 (Plasmodium falciparum [1]; Dd2, 72 h) [nM] | EC50 (Plasmodium falciparum [2]; HB3, 72 h) [nM] | EC50 (Plasmodium falciparum [3]; 7G8, 72 h) [nM] | EC50 (Plasmodium falciparum [4]; GB4, 72 h) [nM] | EC50 (Plasmodium falciparum [5]; cp250, 72 h) [nM]
1 |  | COCC(=O)N[C@@H](C(=O)N1NCCC[C@H]1C(=O)N[C@@H](Cc1ccccc1)[C@@H](O)[C@H](C)C(=O)N[C@H]1CCC(=O)NC1=O)[C@H](O)C(C)C | 30 | Non-toxic | Non-toxic |  |  |  |  |  |  |  |  |  | 
2 |  | COCC(=O)N[C@@H](C(=O)N1NCCC[C@H]1C(=O)N[C@@H](Cc1ccccc1)[C@@H](O)[C@H](C)C(=O)N[C@@H]1CCN(C(N)=O)C1=O)[C@H](O)C(C)C |  | Non-toxic | Non-toxic | Active | Active | Active | Active | Active |  |  |  |  | 
3 |  | COCC(=O)N[C@@H](C(=O)N1NCCC[C@H]1C(=O)N[C@@H](Cc1ccccc1)[C@@H](O)[C@H](C)C(=O)N[C@H]1CCNC1=O)[C@H](O)C(C)C |  | Non-toxic | Non-toxic | Active | Active | Active | Active | Active |  |  |  |  | 
4 |  | COCC(=O)N[C@@H](C(=O)N1NCCC[C@H]1C(=O)N[C@@H](Cc1ccccc1)[C@@H](O)[C@H](C)C(=O)NC1CNC(=O)NC1=O)[C@H](O)C(C)C (some centres not stated) |  | Non-toxic | Non-toxic | inactive | inactive | inactive | inactive | inactive |  |  |  |  | 
5 | inactive | COCC(=O)N[C@@H](C(=O)N1NCCC[C@H]1C(=O)N[C@@H](Cc1ccccc1)[C@@H](O)[C@H](C)C(=O)N[C@H]1CCN(C(N)=O)C1=O)[C@H](O)C(C)C | 90 | Non-toxic | Non-toxic |  |  |  |  |  | 200 | 200 | 200 | 200 | 200
6 |  | COCC(=O)N[C@@H](C(=O)N1N=CCC[C@H]1C(=O)N[C@@H](Cc1ccccc1)[C@@H](O)[C@H](C)C(=O)N[C@H]1CCN(C(N)=O)C1=O)[C@H](O)C(C)C |  | Non-toxic | Non-toxic | Active | Active | Active | Active | Active |  |  |  |  | 
7 |  | COCC(=O)N[C@@H](C(=O)N1NCCC[C@H]1C(=O)N[C@@H](Cc1ccccc1)[C@@H](O)[C@H](C)C(=O)N[C@H]1CCN(C(C)=O)C1=O)[C@H](O)C(C)C |  | Non-toxic | Non-toxic | Active | Active | Active | Active | Active |  |  |  |  | 
